Test results: ChEMBL document CHEMBL1275350, “First in class, potent, and orally bioavailable NADPH oxidase isoform 4 (Nox4) inhibitors for the treatment of idiopathic pulmonary fibrosis” (J Med Chem, 2010)

Assays:
[1] = target: T1, NADPH oxidase 4 (Homo sapiens, UniProt Q9NPH5); experiment: Inhibition of human NOX4 overexpressed in T-REx-293 cell membrane assessed as ROS production by cell free assay in presence of NADPH; settings: in the assay text read “T-REx-293 cell membrane” for “human PMN cell membrane”
T1 sequence (Q9NPH5 whole entry): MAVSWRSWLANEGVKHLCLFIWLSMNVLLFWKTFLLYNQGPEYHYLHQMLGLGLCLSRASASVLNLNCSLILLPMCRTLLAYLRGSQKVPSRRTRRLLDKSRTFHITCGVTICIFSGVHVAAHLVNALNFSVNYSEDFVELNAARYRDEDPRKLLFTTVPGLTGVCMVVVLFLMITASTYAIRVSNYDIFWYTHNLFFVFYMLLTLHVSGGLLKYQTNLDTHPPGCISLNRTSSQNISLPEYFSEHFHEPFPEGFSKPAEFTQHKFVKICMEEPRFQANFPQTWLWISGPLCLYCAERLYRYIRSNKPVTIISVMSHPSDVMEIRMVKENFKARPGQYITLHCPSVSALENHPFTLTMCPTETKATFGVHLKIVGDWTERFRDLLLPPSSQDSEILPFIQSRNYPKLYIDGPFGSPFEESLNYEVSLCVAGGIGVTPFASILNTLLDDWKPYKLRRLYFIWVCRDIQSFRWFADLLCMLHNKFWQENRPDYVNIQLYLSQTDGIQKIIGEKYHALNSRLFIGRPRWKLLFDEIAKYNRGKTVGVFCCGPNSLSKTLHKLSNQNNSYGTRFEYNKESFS
How it was run: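 hNOX4 T-REx-293 cells induced with tetracycline (1 μg/mL, 24 h), sonicated in sucrose/NaCl/EGTA PBS buffer pH 7.4, membranes taken from a sucrose gradient. NADPH-triggered ROS measured by Amplex Red/HRP in PBS, with compound at 1 nM–100 μM, 20 min at 37 °C. Ki by Cheng-Prusoff from ≥3 triplicate experiments.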

[2] = Intrinsic clearance in Sprague-Dawley rat liver microsomes assessed per mg of protein at 0.5 uM; type: ADME, Microsome
How it was run: (§1)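 Phase I stability assay in pooled liver microsomes (human: male and female; rat: male Sprague-Dawley). Microsomes at 0.5 mg/mL final in 0.1 M phosphate pH 7.4. Compound 0.5 μM final, 0.25% DMSO. Preincubated at 37 °C, reaction started with 1 mM NADPH. Sampled at 0, 5, 15, 30 and 45 min, with a 45 min minus-NADPH control. Methanol quench with internal standard, LC/MS-MS, intrinsic clearance calculated.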

[3] = Intrinsic clearance in human liver microsomes assessed as per mg of protein at 0.5 uM; type: ADME, Microsome; how it was run: as §1
[4] = Permeability across human Caco-2 cell membrane at 10 uM after 2 hrs; type: ADME, cell-based
How it was run: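 Caco-2 monolayers grown 20 days in DMEM, used when TEER >800 Ω·cm2. Dosed at 10 μM final in HBSS pH 6.5 with 1% DMSO, apical-to-basolateral and basolateral-to-apical. Incubated 2 h at 37 °C, both compartments sampled, LC-MS/MS with five-point calibration. Papp = (dQ/dt)/(C0A).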

Ki [1]	Compound	other results
128 nM	Cn1c(-c2ccccc2F)c2c(=O)n(-c3ccccc3Cl)[nH]c2cc1=O	
82 nM	Cn1c(COCc2ccccc2Cl)c2c(=O)n(-c3ccccc3Cl)[nH]c2cc1=O	microsomal CLint at 0.5 µM [2]: 210 µL/min/mg; microsomal CLint at 0.5 µM [3]: 212 µL/min/mg; Papp at 2 h, 10 µM [4]: 62.6 ×10⁻⁶ cm/s
213 nM	Cc1c2c(=O)n(-c3ccc(F)cc3Cl)[nH]c2cc(=O)n1C	
387 nM	Cc1c2c(=O)n(C)[nH]c2cc(=O)n1Cc1ccccn1	
> 30000 nM	Cc1c2c(=O)n(-c3nc4ccccc4s3)n(Cc3ccccc3)c2cc(=O)n1CC1CCCO1 (stereo not drawn)	
409 nM	CC(=O)n1c2cc(=O)n(Cc3cccnc3)c(C)c2c(=O)n1-c1ccccc1	
313 nM	COCCn1[nH]c2cc(=O)n(Cc3ccccn3)c(C)c2c1=O	
235 nM	Cc1c2c(=O)n(-c3ccc(F)cc3Cl)[nH]c2cc(=O)n1Cc1ccccn1	microsomal CLint at 0.5 µM [2]: 84.2 µL/min/mg; microsomal CLint at 0.5 µM [3]: 37.6 µL/min/mg; Papp at 2 h, 10 µM [4]: 13.4 ×10⁻⁶ cm/s
1840 nM	Cc1c2c(=O)n(-c3nc4ccccc4s3)[nH]c2cc(=O)n1CCc1c[nH]c2ccccc12	
235 nM	Cc1c2c(=O)n(-c3ccccc3Cl)[nH]c2cc(=O)n1CCN(C)C	
398 nM	CC(=O)n1c2cc(=O)n(Cc3cccnc3)c(C)c2c(=O)n1-c1ccccc1C	
> 30000 nM	Cc1c2c(=O)n(-c3nc4ccccc4s3)n(Cc3ccccc3Cl)c2cc(=O)n1N1CCOCC1	
458 nM	Cc1c2c(=O)n(-c3ccnc4cc(Cl)ccc34)[nH]c2cc(=O)n1Cc1ccccn1	
463 nM	Cc1c2c(=O)n(Cc3ccccc3)[nH]c2cc(=O)n1Cc1ccccn1	
445 nM	Cc1c2c(=O)n(CCN3CCOCC3)[nH]c2cc(=O)n1Cc1ccccn1	
> 30000 nM	Cc1c2c(=O)n(-c3ccc4nncn4n3)[nH]c2cc(=O)n1Cc1cccc(Oc2ccccc2)c1	
285 nM	COc1cccc(CC(=O)n2c3cc(=O)n(Cc4cccnc4)c(C)c3c(=O)n2-c2ccccc2)c1	
4730 nM	Cc1c2c(=O)n(-c3nc4ccccc4s3)[nH]c2cc(=O)n1CCc1c[nH]cn1	
173 nM	Cc1ccccc1-n1[nH]c2cc(=O)n(Cc3ccccn3)c(C)c2c1=O	
4220 nM	Cc1c2c(=O)n(-c3nc4ccccc4s3)[nH]c2cc(=O)n1Cc1ccc(C(=O)O)cc1	
236 nM	Cc1c2c(=O)n(-c3ccccc3Cl)[nH]c2cc(=O)n1Cc1cccc(N2CCOCC2)n1	microsomal CLint at 0.5 µM [2]: 71.6 µL/min/mg
218 nM	Cc1c2c(=O)n(-c3ccccc3Cl)[nH]c2cc(=O)n1NC(=O)COc1ccc(F)cc1	
565 nM	Cc1c2c(=O)n(-c3ccccc3Cl)[nH]c2cc(=O)n1CCCO	
340 nM	Cc1c2c(=O)n(-c3cccc(Cl)c3)[nH]c2cc(=O)n1C	microsomal CLint at 0.5 µM [2]: 163 µL/min/mg
5440 nM	Cc1c2c(=O)n(-c3ccccc3)[nH]c2cc(=O)n1Cc1ccc2c(c1)OCO2	
520 nM	Cc1c2c(=O)n(-c3ccccc3Cl)[nH]c2cc(=O)n1CC1CCCCC1	
> 30000 nM	Cc1c2c(=O)n(-c3ccccc3)n(Cc3ccc(F)cc3)c2cc(=O)n1CCc1c[nH]c2ccccc12	
158 nM	Cc1c2c(=O)n(-c3ccccc3Cl)[nH]c2cc(=O)n1CC#Cc1ccccc1	microsomal CLint at 0.5 µM [2]: 178 µL/min/mg
> 30000 nM	CCOCCCn1c(C)c2c(=O)n(-c3ccccc3Cl)n(Cc3ccccn3)c2cc1=O	
